Experimental data reported in publication PMC9673116 (Poultry Science, 2022).
Read-outs that look alike come from different tables or passages of the source.

How the values were obtained:
chicken BCRP = conditions: ref Zhang et al., 2018; cited from earlier work
[1] = Arbor Acres broilers, ref Liu et al., 2018; cited from earlier work
[2] = Pharmacokinetic study of orally administered florfenicol in chicken; assay type: in vivo; conditions: female, HY-Line Brown, plasma, po, 20 mg/kg
BCRP = test: Mitoxantrone accumulation assay; assay type: cell-based, chicken
Outline: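 Hepatocytes isolated from livers of 14-day-old Arbor Acres broiler embryos, grown in M199 with transferrin, penicillin and streptomycin (37°C, 5% CO2). Exposed 24 h to CXR agonist alone or with BCRP inhibitor; untreated cells served as negative control. All wells then loaded with mitoxantrone 1 h, trypsinized, washed 3× PBS. Intracellular fluorescence read by flow cytometry at 633 nm excitation. At least 3 independent experiments, mean ± SD.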

[3] = ref Anadon et al., 2008; cited from earlier work
ABCG2 mRNA [4] = test: RT-PCR analysis of ABCG2 mRNA in chicken primary hepatocytes; assay type: cell-based; conditions: hepatocytes transfected with siCXR, 500 µM metyrapone 24 h
Outline: (§1)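 Primary broiler-embryo hepatocytes grown to 70% confluency in 6-well plates. Transfected 24 h with CXR-targeting or scrambled control siRNA, then exposed to CXR agonist 24 h. Total RNA extracted with TRIzol and reverse-transcribed. Target mRNA quantified by SYBR Green real-time PCR against β-actin, 2^−ΔΔCt method. Three independent experiments, mean ± SD.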

BCRP protein [5] = test: Western blot analysis of BCRP protein expression in chicken primary hepatocytes; assay type: cell-based
Outline: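 Primary hepatocytes exposed 24 h to a range of CXR agonist concentrations, or siRNA-knocked-down first (CXR-targeting vs scrambled) and then agonist-treated 24 h. Lysed in RIPA, protein by BCA, separated on 5–12% SDS-PAGE, transferred to PVDF. Blocked with 5% milk 1 h. Probed overnight at 4°C with anti-BCRP 1:500 and anti-β-tubulin 1:5,000, then secondary 1:4,000 1 h at 37°C. ECL detection; densitometry normalized to β-tubulin.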

CYP2H1 mRNA [6] = test: RT-PCR analysis of CYP2H1 mRNA in tissues of chickens treated with metyrapone; assay type: in vivo; conditions: metyrapone single oral 150 mg per chicken, 24 h
Outline: (§2)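 Twelve third-week-old chickens of similar weight in two groups of 6: untreated, or a single oral CXR agonist dose of 150 mg per chicken. Killed by CO2 asphyxiation 24 h later. Tissues snap-frozen and stored −70°C. RNA extracted with TRIzol and reverse-transcribed. mRNA quantified by SYBR Green real-time PCR with β-actin reference, 2^−ΔΔCt. Mean ± SD.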

CYP2H1 mRNA [7] = test: RT-PCR analysis of CYP2H1 mRNA in chicken primary hepatocytes; assay type: cell-based; conditions: 500 µM metyrapone 24 h
Outline: as §1

ABCG2 mRNA [8] = test: RT-PCR analysis of ABCG2 mRNA in tissues of chickens treated with metyrapone; assay type: in vivo; conditions: metyrapone single oral 150 mg per chicken, 24 h
Outline: as §2

BCRP protein [9] = assay type: in vivo; conditions: metyrapone single oral 150 mg per chicken, 24 h
Outline: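 Third-week-old chickens (6 per group), untreated or given a single oral CXR agonist dose of 150 mg per chicken, killed by CO2 24 h later. Tissues snap-frozen. Protein extracted with RIPA and quantified by BCA. Separated by 5–12% SDS-PAGE, blotted to PVDF. Probed with anti-BCRP 1:500 and anti-β-tubulin 1:5,000 overnight at 4°C. ECL detection; densitometry normalized to β-tubulin.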

Question: Which “Transport by chicken BCRP” value (chicken BCRP) does the source give for CS(=O)(=O)c1ccc([C@@H](O)[C@@H](CF)NC(=O)C(Cl)Cl)cc1 [Florfenicol, florfenicol] here?
Answer: Its value is “actively transported”.

Question: What about the “Absorption upon coadministration of gefitinib (a BCRP inhibitor)” value [1] of the same compound?
Answer: The value was “more extensively absorbed”.

Question: And the Vd/F [2]?
Answer: The Vd/F was 0.24 ± 0.05 L/kg.

Question: And the half-life [2]?
Answer: Its half-life is 2.13 ± 0.45 h.

Question: With COc1ccc2c3c([nH]c2c1)[C@H](CC(C)C)N1C(=O)[C@H](CCC(=O)OC(C)(C)C)NC(=O)[C@@H]1C3 [Ko143] as the compound, how does the “Effect on metyrapone-induced mitoxantrone efflux activity” value (BCRP; cotreatment of Ko143 with 500 µM metyrapone) read?
Answer: The value was “reversed”.

Question: Which “Transport by chicken BCRP” value (chicken BCRP) does the source give for CC1(C)S[C@@H]2[C@H](NC(=O)[C@H](N)c3ccccc3)C(=O)N2[C@H]1C(=O)O [ampicillin] here?
Answer: Its value is “actively transported”.

Question: With CCN1CCN(c2cc3c(cc2F)c(=O)c(C(=O)O)cn3C2CC2)CC1 [enrofloxacin] as the compound, how does the “Transport by chicken BCRP” value (chicken BCRP) read?
Answer: The value was “actively transported”.

Question: For CS(=O)(=O)c1ccc([C@@H](O)[C@H](N)CF)cc1 [florfenicol amine], which “Eliminated by renal excretion as metabolite florfenicol amine” value [3] is on record?
Answer: Its value is 25%.

Question: For CC(C)(C(=O)c1cccnc1)c1cccnc1 [metyrapone, Metyrapone], which “Induction of ABCG2 at the mRNA level by metyrapone after knockdown of CXR” value (ABCG2 mRNA [4]) is on record?
Answer: The value was 0.7 fold.

Question: And the “Induction of ABCG2 at the protein level by metyrapone after knockdown of CXR” value (BCRP protein [5]; hepatocytes transfected with siCXR, 500 µM metyrapone 24 h)?
Answer: The value was 0.7 fold.

Question: What about the “BCRP protein expression, fold vs negative control cells” value (BCRP protein [5]; increasing concentrations of metyrapone, 24 h, chicken primary hepatocytes) of the same compound?
Answer: The value was “up to 2.8 fold”.

Question: What about the “CYP2H1 mRNA expression increase” value (CYP2H1 mRNA [6]; duodenum) of the same compound?
Answer: The value was 5.6 fold.

Question: And the “Effect on expression of CYP2H1” value (CYP2H1 mRNA [6]; ileum)?
Answer: Its value is “did not influence”.

Question: What about the “CYP2H1 mRNA expression increase” value (CYP2H1 mRNA [6]; jejunum) of the same compound?
Answer: Its value is 1.7 fold.

Question: And the “CYP2H1 mRNA expression increase” value (CYP2H1 mRNA [6]; kidney)?
Answer: Its value is 8 fold.

Question: And the “CYP2H1 mRNA expression increase” value (CYP2H1 mRNA [6]; liver)?
Answer: Its value is 3.6 fold.

Question: What about the “Intracellular mitoxantrone fluorescence lower than in untreated cells” value (BCRP; 500 µM metyrapone pretreatment 24 h, 5 µM mitoxantrone 1 h, P < 0.01) of the same compound?
Answer: The value was 33%.

Question: What about the “Induction of CYP2H1 mRNA upon metyrapone treatment, CXR expression vector” value (CYP2H1 mRNA [7]; hepatocytes transfected with CXR expression vector) of the same compound?
Answer: The value was 5.1 fold.

Question: And the “Induction of CYP2H1 mRNA by metyrapone after knockdown of CXR” value (CYP2H1 mRNA [7]; hepatocytes transfected with siCXR)?
Answer: Its value is 0.5 fold.

Question: And the “ABCG2 mRNA expression increase” value (ABCG2 mRNA [8]; duodenum)?
Answer: Its value is 1.8 fold.

Question: What about the “Effect on expression of ABCG2” value (ABCG2 mRNA [8]; ileum) of the same compound?
Answer: Its value is “did not influence”.

Question: What about the “ABCG2 mRNA expression increase” value (ABCG2 mRNA [8]; jejunum) of the same compound?
Answer: Its value is 1.6 fold.

Question: What about the “ABCG2 mRNA expression increase” value (ABCG2 mRNA [8]; kidney) of the same compound?
Answer: The value was 2.2 fold.

Question: And the “ABCG2 mRNA expression increase” value (ABCG2 mRNA [8]; liver)?
Answer: The value was 2.1 fold.

Question: What about the “BCRP protein expression increase” value (BCRP protein [9]; duodenum) of the same compound?
Answer: Its value is 1.4 fold.

Question: And the “BCRP protein expression increase” value (BCRP protein [9]; jejunum)?
Answer: Its value is 1.3 fold.

Question: What about the “BCRP protein expression increase” value (BCRP protein [9]; kidney) of the same compound?
Answer: Its value is 1.6 fold.

Question: What about the “BCRP protein expression increase” value (BCRP protein [9]; liver) of the same compound?
Answer: Its value is 1.6 fold.

Question: For CC[C@H]1OC(=O)C[C@@H](O)[C@H](C)[C@@H](O[C@@H]2O[C@H](C)[C@@H](O)[C@H](N(C)C)[C@H]2O)[C@@H](CCN2C[C@H](C)C[C@H](C)C2)C[C@@H](C)C(=O)/C=C/C(C)=C/[C@@H]1CO[C@@H]1O[C@H](C)[C@@H](O)[C@@H](OC)[C@H]1OC [tilmicosin], which “Transport by chicken BCRP” value (chicken BCRP) is on record?
Answer: The value was “actively transported”.
